# From PubChem
# EBI2 block: EBI2 receptor antagonists, beta-arrestin recruitment, primary screen, cell-based, luminescence, 7a,25-OHC stimulation, uHTS | 360,000 tested, 0.81% active | G-protein coupled receptor 183 (Homo sapiens), P32249 | 7a,25-OHC stimulated | inhibition, % at 5 µM | AID 651636, 2012; in the data active = inhibition above about 38%;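 also: enzyme fragment complementation signal reports receptor beta-arrestin coupling in cells; 0% = agonist plus DMSO wells and 100% = wells without agonist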
# CCR6 antag: CCR6 receptor antagonists, primary screen, cell-based, CHO-K1, luminescence, beta-arrestin, uHTS. inhibition, % at 20 µM. 340,000 tested, 0.49% active. C-C chemokine receptor type 6 (Homo sapiens), P51684. CHO-K1 CCR6 PathHunter beta-arrestin, CCL20-stimulated;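 active = compounds whose inhibition of the agonist-driven luminescence signal at 20 µM reaches about 50%, limit read from the data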;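 also: cells stimulated with CCL20 at 14 nM final; plate controls were DMSO with CCL20 for no effect and DMSO without agonist for full effect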
# CXCR6 block: CXCR6 receptor inhibitors, primary screen, cell-based, beta-arrestin, luminescence, CHO-K1 PathHunter, 1536-well; inhibition, % at 20 µM; 360,000 tested, 0.36% active; in the data active = inhibition above about 34%, passing the limit was not always enough;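 also: antagonist mode with CXCL16 agonist at 10 nM final; 0% = 10 nM CXCL16 with DMSO and 100% = unstimulated wells without agonist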
# APJ agonist: agonists of human apelin receptor APJ, primary screen, CHO-K1 cells, PathHunter beta-arrestin, luminescence | 0% DMSO wells, 100% apelin | activation, % at 20 µM | 330,000 tested, 0.11% active | AID 2520, 2010;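 active = activation more than six SD over the plate average, tested at 20 µM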;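 also: 0% = DMSO alone and 100% = apelin-13 at 10 nM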
# Target sequence (P35414 whole entry, looked up): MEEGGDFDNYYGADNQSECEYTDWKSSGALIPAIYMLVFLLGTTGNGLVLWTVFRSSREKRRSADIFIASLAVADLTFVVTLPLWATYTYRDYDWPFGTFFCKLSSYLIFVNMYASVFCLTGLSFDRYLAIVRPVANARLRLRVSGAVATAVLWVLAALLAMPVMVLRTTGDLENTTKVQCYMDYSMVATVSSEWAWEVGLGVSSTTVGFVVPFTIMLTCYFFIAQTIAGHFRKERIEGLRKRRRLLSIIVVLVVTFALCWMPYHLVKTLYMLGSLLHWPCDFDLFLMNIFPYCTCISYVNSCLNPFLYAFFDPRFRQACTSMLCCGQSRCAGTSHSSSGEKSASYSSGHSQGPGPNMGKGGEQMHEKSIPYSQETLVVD
#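 Test system: CHO-K1 APJ beta-arrestin complementation cell line | Compound: Single test compound dose, 20 µM final, 1% DMSO | Incubation: Compound 90 min 25 °C, reagent 1 h | Measured by: beta-gal luminescence | Read-out basis: APJ–arrestin association signal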
# APJ antag: antagonists of human apelin receptor APJ, primary screen, CHO-K1 cells, beta-arrestin complementation, luminescence | P35414 | inhibition, % at 20 µM | 330,000 tested, 0.32% active;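 active = inhibition above about 40% at 20 µM, limit read from the data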;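 also: cells challenged with 10 nM apelin-13 agonist together with compound; plate controls were apelin-13 plus DMSO wells for no effect and DMSO wells lacking apelin-13 for full effect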
# APJ antag conf: APJ antagonists blocking beta-arrestin recruitment, confirmation, cell-based, luminescence, single concentration, uHTS hits | shares compounds with APJ antag | antagonist mode | inhibition, % at 20 µM | 950 tested, 66% active; in the data active = inhibition above about 50%
# The depositor's hits bear a star; nt = no result given. Hits are enriched below; roughly 1.5% of the tested compounds scored in any of these assays.
SMILES,EBI2 block,CCR6 antag,CXCR6 block,APJ agonist,APJ antag,APJ antag conf
Cc1ccc(-c2csc3nc(C)n(-n4c(C)ccc4C)c(=O)c23)o1,19.2,17.5,26.4,-1.0,47.8*,9.7
Cc1nn(CCC(=O)NNC(=S)Nc2ccccc2)c(C)c1Br,5.3,27.3,7.6,-11.9,47.5*,100.1*
COC(=O)c1[nH]c(=O)c2ccccc2c1O,10.3,67.8*,0.4,-17.1,42.8*,-12.5
CCC1NC(=O)c2cc3ccccc3cc2-n2c1nc1ccc(F)cc1c2=O (stereo unspecified),7.9,nt,-10.5,nt,nt,nt
CCn1c(SCC(=O)NC2CCCCC2)nnc1-c1cccnc1,7.6,-1.0,-1.2,-8.7,2.6,nt
Cc1ccc(N2C(=O)C(Cc3ccc(O)cc3)NC2=S)cc1C (stereo unspecified),0.8,-44.3,8.5,0.8,66.5*,42.0
CC(C)(C)c1ccc(Cn2nnc3c(=O)[nH]c(C4CCCN(C(=O)c5cccs5)C4)nc32)cc1 (stereo unspecified),22.2,15.9,2.2,-0.5,-0.7,nt
COc1ccc2nc(NC(=O)CSC3=NCCS3)sc2c1,1.9,15.8,-0.5,-3.0,41.3*,-12.6
O=C(c1ccccc1)N1CCN(c2ccc([N+](=O)[O-])c(N3CCOCC3)c2)CC1,-2.7,5.9,4.4,-3.6,9.3,nt
O=C(Cc1ccccc1)NCC(=O)OCC(=O)c1cccc([N+](=O)[O-])c1,14.1,52.8*,21.9,-6.9,45.9*,67.6*
O=C(O)c1ccccc1N=Nc1c(O)[nH]c2ccc([N+](=O)[O-])cc12,10.8,38.8,28.4,-3.8,41.9*,52.8*
CCOC(=O)c1cccc(NC(=O)COc2nsnc2N2CCOCC2)c1,6.1,16.1,-9.5,1.8,8.6,nt
CN(C)c1ccc(/C=C2\N=C(c3ccc(Cl)c([N+](=O)[O-])c3)NC2=O)cc1,37.2,63.0*,44.7*,-10.0,52.2*,104.5*
CC(=O)Nc1ccc(-c2ccnc3c2CC(C)(C(=O)NCc2ccc(F)c(F)c2)O3)cc1 (stereo unspecified),4.6,nt,-9.0,nt,nt,nt
CCCC(=O)Nc1ccc(N2CCN(C(=O)c3cc4ccccc4o3)CC2)cc1,9.8,1.1,-4.1,-3.3,-2.4,nt
COc1ccc2cc(C)c3nnc(SCc4cccnc4)n3c2c1,-3.3,28.6,3.4,-5.0,40.4*,44.1
COc1ccc(-c2nc3c(c(=O)[nH]c(=O)n3Cc3ccccc3)n2C)cc1,9.7,5.5,14.9,-3.3,-1.7,nt
CC(=O)c1ccccc1NC(=O)CN1C(=O)NC2(CCCCCCC2)C1=O,4.0,1.2,0.8,nt,nt,nt
CCc1ccc(NC(=O)CSc2nc(=O)n3cc(C)ccc3n2)cc1,4.2,-0.4,7.2,1.5,16.5,nt
O=C(CSc1ncnc2c1cnn2-c1ccccc1)Nc1ccccc1,-1.4,11.0,0.1,1.5,53.7*,26.7
Cc1ccc(S(=O)(=O)Nc2ccc(-n3cnnn3)cc2)c(C)c1,-2.6,2.7,3.3,-5.1,-3.8,nt
CC1=NN(C(N)=S)C(=O)C1N=Nc1ccc([N+](=O)[O-])cc1 (stereo unspecified),6.6,74.9*,45.9*,-10.0,50.3*,81.1*
CN(C(=O)c1cccn(Cc2ccccc2)c1=O)c1ccccc1,-5.7,-1.0,3.4,-2.4,-27.4,nt
Cc1cc(C)nc(NNS(=O)(=O)c2c(F)cc(F)cc2Br)n1,22.4,46.7,33.4,-11.4,67.1*,114.1*
O=C(CSc1nc2ccccc2o1)Nc1nncs1,3.5,-1.8,-8.3,-5.0,52.4*,23.2
Cc1ccc(-c2cc(-c3ccccc3)nc(NN)n2)cc1,11.1,64.5*,29.0,-15.5,77.9*,140.0*
